We go through 28 compounds from ChEMBL document CHEMBL1148715, “Liver-targeted prodrugs of 2'-C-methyladenosine for therapy of hepatitis C virus infection” (J Med Chem, 2007).

In series [1] the test system is Hepatocyte. Nature of the series: Activation of prodrug to corresponding nucleoside triphosphate in Sprague-Dawley rat hepatocytes at 25 uM after 2 hrs. In kind it is cell-based. The procedure, abridged:
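Freshly isolated hepatocytes from fed Sprague–Dawley rats (250–300 g), >85% trypan blue viable, 20 mg/mL wet weight. Incubated 2 h at 37 °C in Krebs–bicarbonate buffer with 20 mM glucose and 1 mg/mL BSA; compound added from DMSO stock. Extract reconstituted in water; 2'-C-methyl-ATP measured by LC-MS/MS against an authentic triphosphate standard.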

Series [2] in a line: Solubility in citrate buffer at pH 5.1. In kind it is physicochemical.
The subject of series [3] is Liver. Nature of the series: Drug level in Sprague-Dawley rat liver at 50 mg/kg, po after 3 hrs. The arrangement: dose 50 mg/kg, route oral. As to conditions: in vivo. Type of series: ADME, organism-based. Summed up:
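Sprague–Dawley rats dosed by oral gavage in PEG-400. Liver (~1 g) taken at 3 h, snap-frozen, then homogenized in 3 volumes ice-cold 70% methanol with 20 mM EDTA/EGTA. Clarified supernatant dried and reconstituted. NTP measured by ion-pair LC-MS/MS ([…]/78.8) against a 0.01–30 μM 2'-C-methyl-ATP calibration curve; reported as nmol/g liver.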

Series [4] can be described thus: Oral bioavailability in Sprague-Dawley rat. Type of series: ADME, organism-based. The conditions noted are these: in vivo. Summed up:
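Rats given the prodrug iv (10 mg/kg) and orally (50 mg/kg, PEG-400; fasted, food returned a few hours after dosing). Liver NTP followed over time by LC-MS/MS. Bioavailability taken as the ratio of liver NTP AUC, oral versus iv.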

Series [5] can be described thus: Chemical stability at pH 7.0. In kind it is physicochemical. As to conditions: buffer. Summed up:
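Half-life measured in pH 7 buffer at 25 °C.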

A short description of series [6]: Aqueous solubility of the compound. In kind it is physicochemical.

For orientation: solubility means how much of the substance goes into solution per volume. Lower therefore signals little dissolved substance. By bioavailability is commonly meant the share of a dose that reaches the circulation, judged against a reference dose that is usually intravenous. The term half-life denotes how long it takes for the measured level to halve. Higher therefore signals slow loss.

In brackets after ≈: the same amount, converted by molar mass.

Take `C[C@@]1(O)[C@H](O)[C@@H](COP2(=O)OCCC(c3ccccc3Br)O2)O[C@H]1n1cnc2c(N)ncnc21` (some centres not stated): the Activity in series [1] was 122 nmol/g.
Take `C[C@@]12OC(=O)O[C@@H]1[C@@H](COP1(=O)OCC[C@@H](c3ccncc3)O1)O[C@H]2n1cnc2c(N)ncnc21` (some centres not stated): the solubility in series [2] and in series [6] was 450 µg/mL (≈ 892 µM) throughout. Besides, the Activity came out at 28.3 nmol/g in series [3] and 185 nmol/g in series [1]. In series [4], this compound had a bioavailability of 39%. The compound also showed a half-life in series [5] of 13 h.
For the compound `C[C@@]12OC(=O)O[C@@H]1[C@@H](COP1(=O)OCCC(c3cc(Cl)cc(Cl)c3)O1)O[C@H]2n1cnc2c(N)ncnc21` (some centres not stated), the results for the Activity in series [3] and in series [1] were 5 nmol/g and 49 nmol/g, respectively.
Taken in the same sequence, the figures for `C[C@@]1(O)[C@H](O)[C@@H](COP2(=O)OCC[C@@H](c3cccc(Cl)c3)O2)O[C@H]1n1cnc2c(N)ncnc21` (some centres not stated) were 2.9 nmol/g and 389 nmol/g.
As for `Cc1cncc(C2CCOP(=O)(OC[C@H]3O[C@@H](n4cnc5c(N)ncnc54)[C@](C)(O)[C@@H]3O)O2)c1` (some centres not stated), the Activity in series [1] was determined as 73 nmol/g.
Still for that read-out and setting: for `COc1cc(C2CCOP(=O)(OC[C@H]3O[C@@H](n4cnc5c(N)ncnc54)[C@](C)(O)[C@@H]3O)O2)ccn1` (some centres not stated) the value was 93 nmol/g; for `C[C@@]1(O)[C@H](O)[C@@H](COP2(=O)OCCC(c3cccc(C#N)c3)O2)O[C@H]1n1cnc2c(N)ncnc21` (some centres not stated), 137 nmol/g.
The same measure, in the same setting: for `C[C@@]1(O)[C@H](O)[C@@H](COP2(=O)OCCC(c3ccccn3)O2)O[C@H]1n1cnc2c(N)ncnc21` (some centres not stated) the value was 93 nmol/g.
In the case of `C[C@@]12OC(=O)O[C@@H]1[C@@H](COP1(=O)OCCC(c3cccc(F)c3)O1)O[C@H]2n1cnc2c(N)ncnc21` (some centres not stated), the Activity amounted to 22.9 nmol/g in series [3] and 313 nmol/g in series [1].
Taken in the same sequence, the figures for `C[C@@]1(O)[C@H](O)[C@@H](COP2(=O)OCCC(c3cccc(F)c3)O2)O[C@H]1n1cnc2c(N)ncnc21` (some centres not stated) were 4.1 nmol/g and 328 nmol/g.
Taken in the same sequence, the figures for `C[C@@]12OC(=O)O[C@@H]1[C@@H](COP1(=O)OCCC(c3cc(F)cc(F)c3)O1)O[C@H]2n1cnc2c(N)ncnc21` (some centres not stated) were 11.2 nmol/g and 113 nmol/g.
Taken in the same sequence, the figures for `C[C@@]1(O)[C@H](O)[C@@H](COP2(=O)OCCC(c3cc(F)cc(F)c3)O2)O[C@H]1n1cnc2c(N)ncnc21` (some centres not stated) were 4.1 nmol/g and 250 nmol/g.
As to `C[C@@]1(O)[C@H](O)[C@@H](COP2(=O)OCCC(c3cc(F)ccc3F)O2)O[C@H]1n1cnc2c(N)ncnc21` (some centres not stated), the Activity in series [1] is 139 nmol/g.
As for `C[C@@]1(O)[C@H](O)[C@@H](COP2(=O)OCCC(c3cccc(F)c3F)O2)O[C@H]1n1cnc2c(N)ncnc21` (some centres not stated), the Activity in series [3] was found to be 8.2 nmol/g; in series [1] it was 323 nmol/g.
For the compound `C[C@@]1(O)[C@H](O)[C@@H](COP2(=O)OCC[C@@H](c3ccncc3)O2)O[C@H]1n1cnc2c(N)ncnc21` (single isomer, unassigned), the results for the Activity in series [3] and in series [1] were 3.6 nmol/g and 47 nmol/g, respectively.
Taken in the same sequence, the figures for `CCCCCOC(=O)Nc1ncnc2c1ncn2[C@@H]1O[C@H](COP2(=O)OCCC(c3cccc(Cl)c3)O2)[C@@H](O)[C@@]1(C)O` (some centres not stated) were 1.6 nmol/g and 73 nmol/g.
Take `C[C@@]1(O)[C@H](O)[C@@H](COP2(=O)OCCC(c3ccc(C#N)cc3)O2)O[C@H]1n1cnc2c(N)ncnc21` (some centres not stated): the Activity in series [1] was determined as 41 nmol/g.
Still for that read-out and setting: with `C[C@@]1(O)[C@H](O)[C@@H](COP2(=O)OCCC(c3ccc(Cl)c(F)c3)O2)O[C@H]1n1cnc2c(N)ncnc21` (some centres not stated) the figure was 328 nmol/g.
Same read-out and setting: with `C[C@@]1(O)[C@H](O)[C@@H](COP2(=O)OCCC(c3cncc(Br)c3)O2)O[C@H]1n1cnc2c(N)ncnc21` (some centres not stated) the figure was 194 nmol/g.
In the case of `C[C@@]1(O)[C@H](O)[C@@H](COP2(=O)OCCC(c3cc(Cl)cc(Cl)c3)O2)O[C@H]1n1cnc2c(N)ncnc21` (some centres not stated), the Activity is on record as 2.4 nmol/g in series [3] and 585 nmol/g in series [1].
Taken in the same sequence, the figures for `C[C@@]12OC(=O)O[C@@H]1[C@@H](COP1(=O)OCC[C@@H](c3cccc(Cl)c3)O1)O[C@H]2n1cnc2c(N)ncnc21` (some centres not stated) were 29.2 nmol/g and 296 nmol/g.
With `C[C@@]1(O)[C@H](O)[C@@H](COP2(=O)OCCC(c3ccc(Cl)c(Cl)c3)O2)O[C@H]1n1cnc2c(N)ncnc21` (some centres not stated), the values for the Activity in series [3] and in series [1] were 2 nmol/g and 396 nmol/g, respectively.
`C[C@@]1(O)[C@H](O)[C@@H](COP2(=O)OCCC(c3cccc(Br)c3)O2)O[C@H]1n1cnc2c(N)ncnc21` (some centres not stated): the Activity in series [1] was found to be 99 nmol/g.
Same read-out and setting: for `C[C@@]1(O)[C@H](O)[C@@H](COP2(=O)OCCC(c3cccnc3)O2)O[C@H]1n1cnc2c(N)ncnc21` (some centres not stated) the value was 73 nmol/g; for `C[C@@]1(O)[C@H](O)[C@@H](CO)O[C@H]1n1cnc2c(N)ncnc21`, 209 nmol/g.
`C[C@@]12OC(=O)O[C@@H]1[C@@H](COP1(=O)OCCC(c3ccc(Cl)c(Cl)c3)O1)O[C@H]2n1cnc2c(N)ncnc21` (some centres not stated): the Activity in series [3] worked out at 11.8 nmol/g; in series [1] it was 97 nmol/g.
Regarding `C[C@@]1(O)[C@H](O)[C@@H](COP2(=O)OCCC(c3cc(F)ccc3Br)O2)O[C@H]1n1cnc2c(N)ncnc21` (some centres not stated), the Activity in series [1] is recorded as 72 nmol/g.
With `CC(C)[C@H](N)C(=O)O[C@@H]1[C@@H](COP2(=O)OCCC(c3cccc(Cl)c3)O2)O[C@@H](n2cnc3c(N)ncnc32)[C@]1(C)O` (some centres not stated), the Activity in series [3] was determined as 3.1 nmol/g; in series [1], 117 nmol/g.
